Results from ChEMBL document CHEMBL4396873, “Discovery of Potent, Selective, and Short-Acting Peptidic V2 Receptor Agonists” (J Med Chem, 2019).
Active and inactive are the calls of the source. No cut-off for these calls is given here. Numbered stars: 1 amine (or outer) side, 2 acyl side, 3 side chain; on linkers, the order of the positions; unused ones are H or OH. Bridge positions count the residues as written; N and C are the ends. Square brackets hold non-standard residues; d marks the D form. Peptide text beside a SMILES is read from it. * marks the point of attachment. Phe(4-Cl) = N[C@@H](Cc1ccc(Cl)cc1)C(=O)O; 2Thi = N[C@@H](Cc1cccs1)C(=O)O; Agmatine = N=C(N)NCCCCN*; X1 = O=C(CCC[*:2])[*:1]; NH(CH2)4NH2 = NCCCCN*; NEt2 = CCN(CC)*

Experiments:
[1] = Non-renal clearance in nephrectomized Sprague-Dawley rat at 0.1 mg/kg, iv administered as cassette dose by LC-MS/MS analysis; format: ADME, organism-based; conditions: in vivo
[2] = Protein binding in rat plasma at 200 to 1000 ng/ml measured after 15 mins by UC-LC/MS/MS analysis; format: ADME, cell-free; conditions: read-out: PPB (converted)
Outline: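 Peptide spiked into rat plasma to final 200-1000 ng/mL, incubated 15 min at 37 °C, ultracentrifuged at 773,000 xg for 30 min at 37 °C; middle-layer sample quantified by LC/MS/MS; binding (%) = (Ci − Cm)/Ci × 100; quadruplicate.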

[3] = target: Vasopressin V2 receptor (Rattus norvegicus, UniProt Q00788); experiment: Agonist activity at recombinant rat V2 receptor expressed in HEK293 cells measured after 5 hrs by cAMP response element driven luciferase reporter gene assay; format: functional, cell-based
[4] = Clearance in iv dosed over hydrated human; format: ADME, organism-based; conditions: in vivo
[5] = Clearance in severe renal impairment patent; format: ADME; conditions: human
[6] = target: Vasopressin V2 receptor (Rattus norvegicus) (UniProt Q00788); experiment: Agonist activity at recombinant rat V2 receptor expressed in HEK293 cells measured after 5 hrs by cAMP response element driven luciferase reporter gene assay relative to control; format: functional, cell-based
[7] = test system: Rattus norvegicus; experiment: Antidiuretic activity in hydrated-euvolemic Sprague-Dawley rat assessed as effective plasma concentration causing half-maximal suppression of urine output administered as iv infusion for 180 mins measured during compound dosing; format: functional, organism-based; conditions: 3 h
[8] = test system: Rattus norvegicus; experiment: Antidiuretic activity in hydrated-euvolemic Sprague-Dawley rat assessed as suppression of urine output by measuring cumulative urine weight administered as iv infusion for 180 mins measured during compound dosing; format: functional
[9] = test system: Rattus norvegicus; experiment: Antidiuretic activity in hydrated-euvolemic Sprague-Dawley rat assessed as suppression of urine output by measuring cumulative urine weight at 30 pM administered as iv infusion for 180 mins measured up to 300 mins; format: functional
[10] = test system: Rattus norvegicus; experiment: Antidiuretic activity in hydrated-euvolemic Sprague-Dawley rat assessed as suppression of urine output at MED administered as iv infusion for 180 mins measured during compound dosing relative to control; format: functional
[11] = test system: Rattus norvegicus; experiment: Antidiuretic activity in hydrated-euvolemic Sprague-Dawley rat assessed as suppression of urine output at 30 pM administered as iv infusion for 180 mins measured after 5 hrs; format: functional, organism-based
[12] = test system: Rattus norvegicus; experiment: Antidiuretic activity in iv dosed rat assessed as suppression of urine output relative to control; format: functional
[13] = target: Vasopressin V1a receptor (Homo sapiens, UniProt P37288); experiment: Agonist activity at recombinant human V1a receptor expressed in HEK293 cells up to 1000 nM measured after 5 hrs by luciferase reporter gene assay; format: cell-based; conditions: hek293, 5 h
[14] = Clearance in Sprague-Dawley rat at 0.1 mg/kg, iv administered as cassette dose by LC-MS/MS analysis; format: ADME, organism-based; conditions: in vivo
[15] = target: T1, Oxytocin receptor (Homo sapiens) (UniProt P30559); experiment: Agonist activity at human OTR stably expressed in CHOK1 cells up to 10000 nM by NFAT-luciferase reporter gene assay; format: cell-based
T1 sequence (whole entry): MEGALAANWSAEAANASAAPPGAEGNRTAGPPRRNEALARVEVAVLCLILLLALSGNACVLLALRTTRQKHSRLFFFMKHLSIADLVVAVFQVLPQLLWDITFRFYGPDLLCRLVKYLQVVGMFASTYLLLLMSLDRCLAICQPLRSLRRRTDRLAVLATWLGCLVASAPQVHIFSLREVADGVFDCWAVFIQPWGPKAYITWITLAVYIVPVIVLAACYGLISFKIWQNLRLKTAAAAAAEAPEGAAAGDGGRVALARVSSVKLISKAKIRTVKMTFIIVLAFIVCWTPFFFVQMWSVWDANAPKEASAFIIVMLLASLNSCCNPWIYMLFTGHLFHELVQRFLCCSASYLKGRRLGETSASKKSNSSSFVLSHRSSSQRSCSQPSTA

[16] = Elimination half life in Sprague-Dawley rat at 0.1 mg/kg, iv administered as cassette dose by LC-MS/MS analysis; format: ADME, organism-based; conditions: in vivo, read-out: beta t1/2
[17] = test system: Rattus norvegicus; experiment: Antidiuretic activity in hydrated-euvolemic Sprague-Dawley rat assessed as suppression of urine output administered as iv infusion for 180 mins measured during compound dosing; format: functional, organism-based
[18] = test system: Rattus norvegicus; experiment: Antidiuretic activity in hydrated-euvolemic Sprague-Dawley rat assessed as suppression of urine output by measuring cumulative urine weight at 30 to 100 pM administered as iv infusion for 180 mins measured up to 300 mins; format: functional
[19] = Half life in iv dosed Sprague-Dawley rat by LC-MS/MS analysis; format: ADME, organism-based; conditions: in vivo
[20] = test system: Rattus norvegicus; experiment: Antidiuretic activity in hydrated-euvolemic Sprague-Dawley rat assessed as suppression of urine output at 30 to 100 pM administered as iv infusion for 180 mins measured within 1 hr; format: functional, organism-based
[21] = test system: Rattus norvegicus; experiment: Antidiuretic activity in hydrated-euvolemic Sprague-Dawley rat assessed as suppression of urine output at 30 pM administered as iv infusion for 180 mins measured immediately; format: functional, organism-based
[22] = test system: Rattus norvegicus; experiment: Antidiuretic activity in hydrated-euvolemic Sprague-Dawley rat assessed as suppression of urine output at 30 to 100 pM administered as iv infusion for 180 mins measured after 1 hr; format: functional, organism-based
[23] = target: Vasopressin V2 receptor (Homo sapiens, UniProt P30518); experiment: Agonist activity at recombinant human V2 receptor expressed in HEK293 cells measured after 5 hrs by cAMP response element driven luciferase reporter gene assay; format: functional, cell-based
[24] = target: Oxytocin receptor (Homo sapiens) (UniProt P30559); experiment: Agonist activity at recombinant human oxytocin receptor expressed in HEK293 cells measured after 5 hrs by luciferase reporter gene assay
[25] = target: Oxytocin receptor (Homo sapiens) (UniProt P30559); experiment: Agonist activity at recombinant human oxytocin receptor expressed in HEK293 cells measured after 5 hrs by luciferase reporter gene assay relative to control; conditions: read-out: Efficacy

Chain of Vasopressin V2 receptor (Rattus norvegicus, UniProt Q00788) (Q00788 whole entry): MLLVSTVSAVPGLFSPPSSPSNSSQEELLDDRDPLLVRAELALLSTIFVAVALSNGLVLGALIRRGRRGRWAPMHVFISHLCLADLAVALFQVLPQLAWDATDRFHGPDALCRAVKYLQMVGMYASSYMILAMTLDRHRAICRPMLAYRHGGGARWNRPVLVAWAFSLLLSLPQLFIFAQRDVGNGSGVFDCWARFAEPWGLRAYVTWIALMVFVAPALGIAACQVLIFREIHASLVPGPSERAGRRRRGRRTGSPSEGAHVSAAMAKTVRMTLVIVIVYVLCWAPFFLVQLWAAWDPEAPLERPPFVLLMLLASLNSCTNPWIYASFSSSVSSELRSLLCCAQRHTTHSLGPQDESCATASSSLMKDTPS
Chain of Vasopressin V2 receptor (Rattus norvegicus) (Q00788 whole entry, the tested form may be a part): as the sequence (Q00788 whole entry) above
Chain of Vasopressin V1a receptor (P37288 whole entry): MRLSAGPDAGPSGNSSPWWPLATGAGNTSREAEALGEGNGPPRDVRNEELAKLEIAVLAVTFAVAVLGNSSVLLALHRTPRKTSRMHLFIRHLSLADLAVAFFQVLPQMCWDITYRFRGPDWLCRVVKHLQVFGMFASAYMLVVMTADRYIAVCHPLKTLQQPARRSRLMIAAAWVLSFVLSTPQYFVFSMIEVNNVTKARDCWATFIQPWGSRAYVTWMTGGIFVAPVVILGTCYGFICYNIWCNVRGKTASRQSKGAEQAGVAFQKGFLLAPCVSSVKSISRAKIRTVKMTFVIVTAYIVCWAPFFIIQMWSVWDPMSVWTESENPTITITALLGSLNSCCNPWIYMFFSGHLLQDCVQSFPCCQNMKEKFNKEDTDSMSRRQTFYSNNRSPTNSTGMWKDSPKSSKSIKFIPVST
Chain of Vasopressin V2 receptor (Homo sapiens, UniProt P30518) (P30518 whole entry): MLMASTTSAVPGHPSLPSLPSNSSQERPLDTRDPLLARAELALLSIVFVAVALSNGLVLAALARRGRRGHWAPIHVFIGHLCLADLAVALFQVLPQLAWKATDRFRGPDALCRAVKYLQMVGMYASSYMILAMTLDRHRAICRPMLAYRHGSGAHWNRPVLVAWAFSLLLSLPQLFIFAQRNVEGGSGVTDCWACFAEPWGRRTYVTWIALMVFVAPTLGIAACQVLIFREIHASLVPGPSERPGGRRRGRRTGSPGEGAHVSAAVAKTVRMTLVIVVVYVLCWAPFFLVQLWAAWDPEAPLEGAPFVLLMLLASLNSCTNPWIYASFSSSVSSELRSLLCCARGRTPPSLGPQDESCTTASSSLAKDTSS

Compound	CL [1] [%]	fraction unbound at […] [2]	EC50 [3] [nM]	Efficacy [6] [%]	EC50 [7] [nM]	Activity [13]	clearance [14] [mL/min/kg]	Activity [15]	half-life [16] [min]	half-life [19] [min]	Activity [8] [g]	Activity [10] [%]	Activity [17]	Activity [18] [g]	further results
NC(=O)CC[C@@H]1NC(=O)[C@H](Cc2ccccc2)NC(=O)[C@H](Cc2ccc(O)cc2)NC(=O)CCSSC[C@@H](C(=O)N2CCC[C@H]2C(=O)N[C@H](CCCN=C(N)N)C(=O)NCC(N)=O)NC(=O)[C@H](CC(N)=O)NC1=O [DESMOPRESSIN]	11	0.59	0.03	–	–	–	–	–	–	–	–	–	–	–	clearance [4]: 1.7 mL/min/kg; clearance [5]: 0.69 mL/min/kg
N=C(N)NCCC[C@@H](NC(=O)[C@@H]1CCCN1C(=O)[C@@H]1CSSCCC(=O)N[C@@H](Cc2ccc(O)cc2)C(=O)N[C@@H](Cc2ccccc2)C(=O)N[C@@H](CCC(N)=O)C(=O)N[C@@H](CC(N)=O)C(=O)N1)C(=O)NCC(N)=O [DESMOPRESSIN]	–	–	–	100	0.00032	–	–	–	–	–	5.2	80	–	–	Activity [9]: 0.99 g; Activity [11]: Active; Activity [12]: 48%

More lines, main results first:

CL [1] [%]	fraction unbound at […] [2]	EC50 [3] [nM]	Efficacy [6] [%]	EC50 [7] [nM]	Activity [13]	clearance [14] [mL/min/kg]	Activity [15]	half-life [16] [min]	half-life [19] [min]	Compound	Activity [8] [g]	Activity [10] [%]	Activity [17]	Activity [18] [g]	further results
57	0.15	0.02	99	0.00064	Not Active	14	inactive	16	20	CC(C)[C@@H]1NC(=O)[C@H](Cc2cccs2)NC(=O)[C@H](Cc2ccc(Cl)cc2)NC(=O)CCCSC[C@@H](C(=O)N2CCC[C@H]2C(=O)NCCCCNC(=N)N)NC(=O)[C@H](CC(N)=O)NC1=O ([Phe(4-Cl)][2Thi]VNCP-Agmatine; linker N-5 via X1)	5	80	Dose-dependent effect	1.3	Activity [20]: inactive; Activity [21]: inactive
60	0.08	0.05	91	0.00043	Not Active	42	inactive	6.4	12	CCN(CC)C(=O)[C@@H](CCCNC(=N)N)NC(=O)[C@@H]1CCCN1C(=O)[C@@H]1CSCCCC(=O)N[C@@H](Cc2ccc(Cl)cc2)C(=O)N[C@@H](Cc2cccs2)C(=O)N[C@@H](C(C)C)C(=O)N[C@@H](CC(N)=O)C(=O)N1 ([Phe(4-Cl)][2Thi]VNCP[dR]-NEt2; linker N-5 via X1)	5	80	Dose-dependent effect	1	Activity [22]: inactive
18	0.58	–	–	–	Not Active	7.2	–	–	–	CC(C)[C@@H]1NC(=O)[C@H](Cc2cccs2)NC(=O)[C@H](Cc2ccc(O)cc2)NC(=O)CCCSC[C@@H](C(=O)N2CCC[C@H]2C(=O)NCCCCN)NC(=O)[C@H](CC(N)=O)NC1=O (Y[2Thi]VNCP-{NH(CH2)4NH2}; linker N-5 via X1)	–	–	–	–	EC50 [23]: 0.19 nM; EC50 [24]: 650 nM; Emax [25]: 28%
